According to paper PMC2858063 (Steroids, 2010):
“Also recorded” adds a separate entry of the source. Read-outs that look alike come from different tables or passages of the source.

Tests used:
[1] = target: T1, hu-mPRα (Homo sapiens, UniProt Q86WK9); test: hu-mPRα steroid binding assay; details: for RBA (Relative Binding Affinity): compared with progesterone (=100), human mPRα; for binding to hu-mPRα (in words): this study, Fig. 1, Table 1
T1 sequence (Q86WK9 1-346): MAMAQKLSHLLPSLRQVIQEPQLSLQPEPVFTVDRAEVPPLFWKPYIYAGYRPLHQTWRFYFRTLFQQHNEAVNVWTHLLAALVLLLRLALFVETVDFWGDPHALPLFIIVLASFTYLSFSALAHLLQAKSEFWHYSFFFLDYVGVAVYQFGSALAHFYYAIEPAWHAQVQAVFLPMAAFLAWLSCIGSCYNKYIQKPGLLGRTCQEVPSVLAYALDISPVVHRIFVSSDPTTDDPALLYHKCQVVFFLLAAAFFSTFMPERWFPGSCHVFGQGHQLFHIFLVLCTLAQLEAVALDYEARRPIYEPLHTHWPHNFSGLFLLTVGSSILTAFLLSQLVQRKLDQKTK

[2] = target: T2, human nPR (Homo sapiens, UniProt P06401); details: cited from earlier work; for pIC50 (mean): 50% displacement of [3H] Org 2058, extracted from log RBA; for logRBA: RBA (%) compared with that of Org 2058 (=100%)
T2 sequence (P06401 679-933 limits assumed): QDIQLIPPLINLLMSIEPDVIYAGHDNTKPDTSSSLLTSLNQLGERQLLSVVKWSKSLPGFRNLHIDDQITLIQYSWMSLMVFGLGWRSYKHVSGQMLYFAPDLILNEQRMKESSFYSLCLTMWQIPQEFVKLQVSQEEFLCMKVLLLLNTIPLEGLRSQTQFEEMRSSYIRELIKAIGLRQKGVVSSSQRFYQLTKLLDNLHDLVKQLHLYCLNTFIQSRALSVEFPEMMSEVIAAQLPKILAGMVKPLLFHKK

[3] = target: T1, hu-mPRα; details: cited from earlier work; for binding affinity for nPR compared with mPRα: selectivity in words
[4] = target: T1, hu-mPRα; test: MAPK activation assay; type: cell-based; details: 100 nM, 10 min, mPRα-transfected MDA-MB-231 cells
Outline: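 Control and mPRα-transfected MDA-MB-231 cells were serum-starved 5–6 days, then treated 10 min with progestins (100 nM; 1–100 nM for concentration-response), with EGF as positive control. Lysis was in RIPA buffer plus protease inhibitors. Lysate (10 μg/lane, non-reducing) ran on duplicate SDS gels, was blotted, and was probed for total or phospho-p42/44 with rabbit monoclonals, then HRP anti-rabbit 1 h. Detection was by chemiluminescence on film. Runs were repeated 3–4 times, with statistics versus vehicle.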

[5] = target: T2, human nPR; test: nPR steroid binding assay; details: that of progesterone

Question: For `CC(=O)[C@H]1CC[C@H]2[C@@H]3CCC4=CC(=O)CC[C@]4(CO)[C@H]3CC[C@]12C` [19-Hydroxyprogesterone], which “RBA (Relative Binding Affinity)” value [1] is on record?
Answer: 0.7%

Question: And the “binding to hu-mPRα (in words)” value [1]?
Answer: low binding affinities

Question: What does the source list for `CC(=O)[C@H]1CC[C@H]2[C@@H]3C=CC4=CC(=O)CC[C@]4(C)[C@H]3CC[C@]12C` [Pregna-4,6-diene-3,20-dione]?
Answer: IC50 [1]: 88.4 nM; RBA (Relative Binding Affinity) [1]: 98.9%; binding to hu-mPRα (in words) [1]: little or no influence relative to the progesterone response

Question: With `C#C[C@]1(O)CC[C@H]2[C@@H]3CCC4=CCCC[C@@H]4[C@H]3CC[C@@]21C` [Lynestrenol] as the compound, how does the “pIC50 (mean)” value [2] read?
Answer: 6.95

Question: What about the logRBA [2] of the same compound?
Answer: 0.23

Question: Which IC50 [1] does the source give for `CC(=O)[C@H]1CC[C@H]2[C@@H]3CC[C@H]4C[C@H](O)CC[C@]4(C)[C@H]3CC[C@]12C` [3α-Hydroxy-5α-pregnan-20-one] here?
Answer: 1150 nM

Question: What about the “RBA (Relative Binding Affinity)” value [1] of the same compound?
Answer: 7.6%

Question: With `CC(=O)[C@H]1CC[C@H]2[C@@H]3CCC4=CC(=O)[C@H](C#N)C[C@]4(C)[C@H]3CC[C@]12C` [3,20-Dioxopregn-4-ene-2α-carbonitrile] as the compound, how does the “RBA (Relative Binding Affinity)” value [1] read?
Answer: <1%

Question: And the “binding to hu-mPRα (in words)” value [1]?
Answer: inactivity

Question: Which “pIC50 (mean)” value [2] does the source give for `C[C@]12CC[C@H]3[C@@H](CCC4=CC(=O)CC[C@@H]43)[C@@H]1CC[C@@H]2O` [Nandrolone, 19-nortestosterone] here?
Answer: 7.20

Question: What about the logRBA [2] of the same compound?
Answer: 0.48

Question: For `CCC(=O)[C@@]1(C)CC[C@H]2[C@@H]3CCC4=CC(=O)CCC4=C3CC[C@@]21C` [Promegestone], which “pIC50 (mean)” value [2] is on record?
Answer: 8.90

Question: What about the logRBA [2] of the same compound?
Answer: 2.18

Question: And the “binding to hu-mPRα (in words)” value ([3]; earlier series, listed as R5020)?
Answer: little or no affinity; also recorded: poor binding affinities

Question: Which “pIC50 (mean)” value [2] does the source give for `CC[C@]1(O)CC[C@H]2[C@@H]3CCC4=CC(=O)CC[C@@H]4[C@H]3CC[C@@]21C` [17-Hydroxy-19-nor-17α-pregn-4-en-3-one] here?
Answer: 8.24

Question: And the logRBA [2]?
Answer: 1.52

Question: With `C[C@]12CC[C@H]3[C@@H](CCC4=CC(=O)CC[C@@]43C)[C@@H]1CC[C@H]2O` [17-Epitestosterone] as the compound, how does the “RBA (Relative Binding Affinity)” value [1] read?
Answer: 2.8%

Question: Which results are given for `C[C@]12CCC(=O)C[C@@H]1CC[C@@H]1[C@@H]2CC[C@]2(C)[C@@H](O)CC[C@@H]12` [5α-Dihydrotestosterone (DHT), 5α-Dihydrotestosterone]?
Answer: pIC50 (mean) [2]: 6.16; logRBA [2]: −0.56

Question: For `C#C[C@]1(O)CC[C@H]2[C@@H]3CCC4=CC(=O)CC[C@]4(C)[C@H]3CC[C@@]21C` [Ethisterone], which “binding affinity for nPR compared with mPRα” value [3] is on record?
Answer: greater binding affinity for nPR than mPRα

Question: With `CC(C)[C@@H]1C[C@H]2[C@@H]3CCC4=CC(=O)CC[C@@H]4[C@H]3CC[C@]2(C)[C@H]1O` [17β-Hydroxy-16α-isopropylestr-4-en-3-one] as the compound, how does the “pIC50 (mean)” value [2] read?
Answer: 7.72

Question: What about the logRBA [2] of the same compound?
Answer: 1.00

Question: Which IC50 [1] does the source give for `CC(=O)[C@H]1CC[C@H]2[C@@H]3CCC4=CC(=O)CC[C@]4(C)[C@H]3CC[C@]12C` [Progesterone] here?
Answer: 87.4 nM

Question: What does the source list for “18a-methylprogesterone [18a-Methylprogesterone (Org OE 64-0)]”?
Answer: RBA (Relative Binding Affinity) [1]: 2009%; binding to hu-mPRα (in words) [1]: affinities higher than that of progesterone; MAPK activation (phosphorylation of ERK) [4]: mPRα agonists; relative binding affinity for nPR [5]: 20.8%

Question: What does the source list for 3,20-dioxopregn-4-ene-18-carbonitrile?
Answer: RBA (Relative Binding Affinity) [1]: 1.8%; binding to hu-mPRα (in words) [1]: low binding affinities

Question: For `CC(=O)[C@H]1CC[C@H]2[C@@H]3CCC4=CC(=O)CC[C@@H]4[C@H]3CC[C@]12C` [19-Norprogesterone], which “pIC50 (mean)” value [2] is on record?
Answer: 8.53

Question: And the logRBA [2]?
Answer: 1.81

Question: And the “binding affinity for nPR compared with mPRα” value [3]?
Answer: greater binding affinity for nPR than mPRα

Question: Which “RBA (Relative Binding Affinity)” value [1] does the source give for `CCCCCC(=O)O[C@]1(C(C)=O)CC[C@H]2[C@@H]3CCC4=CC(=O)CC[C@]4(C)[C@H]3CC[C@@]21C` [17-Caproylprogesterone] here?
Answer: 4.4%

Question: Which results are given for `CC[C@]1(O)CC[C@H]2[C@@H]3CCC4=CCCC[C@@H]4[C@H]3CC[C@@]21C` [Ethylestrenol]?
Answer: pIC50 (mean) [2]: 7.21; logRBA [2]: 0.49

Question: Which “binding to hu-mPRα (in words)” value ([3]; earlier series) does the source give for `CC(=O)[C@H]1CC[C@H]2[C@@H]3CCC4=CC(=O)[C@H](O)C[C@]4(C)[C@H]3CC[C@]12C` [2α-hydroxyprogesterone] here?
Answer: poor binding

Question: Which “pIC50 (mean)” value [2] does the source give for `C=CC[C@]1(O)CC[C@H]2[C@@H]3CCC4=CCCC[C@@H]4[C@H]3CC[C@@]21C` [Allylestrenol] here?
Answer: 7.04

Question: What about the logRBA [2] of the same compound?
Answer: 0.32

Question: With `C#CC1(O)CC[C@H]2[C@@H]3CCC4=CC(=O)CC[C@@H]4[C@H]3CC[C@@]21CC` (mixture of isomers) [norgestrel] as the compound, how does the “binding affinity for nPR compared with mPRα” value [3] read?
Answer: greater binding affinity for nPR than mPRα

Question: For `C[C@]1(O)CC[C@H]2[C@@H]3CCC4=CC(=O)CC[C@@H]4[C@H]3CC[C@@]21C` [17β-Hydroxy-17α-methylestr-4-en-3-one], which “pIC50 (mean)” value [2] is on record?
Answer: 7.66

Question: And the logRBA [2]?
Answer: 0.94

Question: For `CC#C[C@]1(O)CC[C@H]2[C@@H]3CCC4=CC(=O)CCC4=C3[C@@H](c3ccc(N(C)C)cc3)C[C@@]21C` [Mifepristone], which “binding to hu-mPRα (in words)” value ([3]; earlier series, listed as RU486) is on record?
Answer: little or no affinity; also recorded: does not bind

Question: With `C[C@]12CCC(=O)C=C1CC[C@@H]1[C@@H]2[C@@H](O)C[C@@]2(C)[C@H]1CC[C@]2(O)C(=O)CO` [Cortisol (hydrocortisone), Cortisol] as the compound, how does the “binding to hu-mPRα (in words)” value [1] read?
Answer: complete loss of affinity

Question: With `C[C@]12CC[C@H]3[C@@H](CC[C@H]4CC(=O)CC[C@@H]43)[C@@H]1CC[C@@H]2O` [5α-Dihydronandrolone] as the compound, how does the “pIC50 (mean)” value [2] read?
Answer: 6.50

Question: And the logRBA [2]?
Answer: −0.22

Question: With `CC(=O)S[C@@H]1CC2=CC(=O)CC[C@]2(C)[C@H]2CC[C@]3(C)[C@@H](C(C)=O)CC[C@H]3[C@H]12` [7α-Acetylthioprogesterone (Org 33718-0), 7α-Acetylthioprogesterone] as the compound, how does the “RBA (Relative Binding Affinity)” value [1] read?
Answer: <1%

Question: With `C[C@]12CCC(=O)C=C1CC[C@@H]1[C@@H]2CC[C@]2(C)C(=O)CC[C@@H]12` [Androst-4-ene-3,17-dione] as the compound, how does the “binding to hu-mPRα (in words)” value [1] read?
Answer: unable to bind

Question: And the “pIC50 (mean)” value [2]?
Answer: 6.02

Question: What about the logRBA [2] of the same compound?
Answer: −0.70

Question: Which “binding to hu-mPRα (in words)” value [1] does the source give for `C[C@]12CC[C@@H]3c4ccc(O)cc4CC[C@H]3[C@@H]1CC[C@@H]2O` [Estradiol-17β] here?
Answer: no binding affinity

Question: Which IC50 [1] does the source give for `CC(=O)[C@H]1CC[C@H]2[C@@H]3CCC4=CC(=O)C=C[C@]4(C)[C@H]3CC[C@]12C` [Pregna-1,4-diene-3,20-dione] here?
Answer: 93.5 nM

Question: And the “RBA (Relative Binding Affinity)” value [1]?
Answer: 93.5%

Question: And the “binding to hu-mPRα (in words)” value [1]?
Answer: little or no influence relative to the progesterone response

Question: Which “pIC50 (mean)” value [2] does the source give for `C[C@]12CC[C@H]3[C@@H](CCC4=CC(=O)CC[C@@]43C)[C@@H]1CC[C@@H]2O` [Testosterone] here?
Answer: 6.02

Question: What about the logRBA [2] of the same compound?
Answer: −0.70

Question: And the “RBA for hu-mPRα” value ([3]; progesterone = 100 %, earlier series)?
Answer: 22.4%

Question: With `CC(=O)[C@H]1CC[C@H]2[C@@H]3CCC4=CC(=O)CC[C@]4(C)[C@H]3[C@@H](O)C[C@]12C` [11β-hydroxyprogesterone] as the compound, how does the “lower binding affinity relative to progesterone” value ([3]; mPRα, observed earlier) read?
Answer: 10 fold

Question: For `CC(=O)[C@H]1CC[C@H]2[C@@H]3CC[C@H]4C[C@@H](O)CC[C@]4(C)[C@H]3CC[C@]12C` [3β-Hydroxy-5α-pregnan-20-one], which “binding to hu-mPRα (in words)” value [1] is on record?
Answer: absence of binding

Question: With `CCC1CC2C3CCC4=CC(=O)CCC4C3CCC2(C)C1C(=O)CO` (stereo not drawn) [16α-ethyl-21-hydroxy-19-norpregn-4-ene-3,20-dione] as the compound, how does the logRBA [2] read?
Answer: 2.00

Question: And the “binding to hu-mPRα (in words)” value ([3]; earlier series)?
Answer: poor binding affinities

Question: And the “binding affinity for nPR compared with mPRα” value [3]?
Answer: greater binding affinity for nPR than mPRα

Question: With `C[C@@H]1C=C2CC(=O)CC[C@]2(C)[C@H]2CC[C@]3(C)[C@@H](O)CC[C@H]3[C@H]12` [17β-Hydroxy-7α-methylandrost-5-en-3-one] as the compound, how does the IC50 [1] read?
Answer: 2880 nM

Question: What about the “RBA (Relative Binding Affinity)” value [1] of the same compound?
Answer: 3.0%

Question: What about the “decrease in binding relative to testosterone” value ([1]; mPRα, compared with testosterone of ref 10) of the same compound?
Answer: 10 fold

Question: Which results are given for `C[C@]12CCC(=O)C=C1CC[C@@H]1[C@@H]2CC[C@@]2(C)[C@H]1CC[C@]2(O)C(=O)CO` [Cortexolone (11-deoxycortisol), 11-deoxycortisol]?
Answer: IC50 [1]: 4850 nM; RBA (Relative Binding Affinity) [1]: 1.8%; binding to hu-mPRα (in words) [1]: less potent than deoxycorticosterone

Question: Which “binding affinity for nPR compared with mPRα” value [3] does the source give for `C#C[C@]1(O)CC[C@H]2[C@@H]3CCC4=CC(=O)CC[C@@H]4[C@H]3CC[C@@]21C` [norethisterone] here?
Answer: greater binding affinity for nPR than mPRα
